Source: PubChem BioAssay (Sanford-Burnham Center for Chemical Genomics)
Apaf-1 act = human Apaf-1 activation. O14727. Apaf-1 apoptosome caspase-3 activation, DEVD-Rh110 fluorescence; stronger effect = lower value. activity change, negative = activation, % at 20 µM. 330,000 tested, 0.31% active;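 active = activity change at or below -40% at 20 µM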
Target sequence (O14727 whole entry, looked up): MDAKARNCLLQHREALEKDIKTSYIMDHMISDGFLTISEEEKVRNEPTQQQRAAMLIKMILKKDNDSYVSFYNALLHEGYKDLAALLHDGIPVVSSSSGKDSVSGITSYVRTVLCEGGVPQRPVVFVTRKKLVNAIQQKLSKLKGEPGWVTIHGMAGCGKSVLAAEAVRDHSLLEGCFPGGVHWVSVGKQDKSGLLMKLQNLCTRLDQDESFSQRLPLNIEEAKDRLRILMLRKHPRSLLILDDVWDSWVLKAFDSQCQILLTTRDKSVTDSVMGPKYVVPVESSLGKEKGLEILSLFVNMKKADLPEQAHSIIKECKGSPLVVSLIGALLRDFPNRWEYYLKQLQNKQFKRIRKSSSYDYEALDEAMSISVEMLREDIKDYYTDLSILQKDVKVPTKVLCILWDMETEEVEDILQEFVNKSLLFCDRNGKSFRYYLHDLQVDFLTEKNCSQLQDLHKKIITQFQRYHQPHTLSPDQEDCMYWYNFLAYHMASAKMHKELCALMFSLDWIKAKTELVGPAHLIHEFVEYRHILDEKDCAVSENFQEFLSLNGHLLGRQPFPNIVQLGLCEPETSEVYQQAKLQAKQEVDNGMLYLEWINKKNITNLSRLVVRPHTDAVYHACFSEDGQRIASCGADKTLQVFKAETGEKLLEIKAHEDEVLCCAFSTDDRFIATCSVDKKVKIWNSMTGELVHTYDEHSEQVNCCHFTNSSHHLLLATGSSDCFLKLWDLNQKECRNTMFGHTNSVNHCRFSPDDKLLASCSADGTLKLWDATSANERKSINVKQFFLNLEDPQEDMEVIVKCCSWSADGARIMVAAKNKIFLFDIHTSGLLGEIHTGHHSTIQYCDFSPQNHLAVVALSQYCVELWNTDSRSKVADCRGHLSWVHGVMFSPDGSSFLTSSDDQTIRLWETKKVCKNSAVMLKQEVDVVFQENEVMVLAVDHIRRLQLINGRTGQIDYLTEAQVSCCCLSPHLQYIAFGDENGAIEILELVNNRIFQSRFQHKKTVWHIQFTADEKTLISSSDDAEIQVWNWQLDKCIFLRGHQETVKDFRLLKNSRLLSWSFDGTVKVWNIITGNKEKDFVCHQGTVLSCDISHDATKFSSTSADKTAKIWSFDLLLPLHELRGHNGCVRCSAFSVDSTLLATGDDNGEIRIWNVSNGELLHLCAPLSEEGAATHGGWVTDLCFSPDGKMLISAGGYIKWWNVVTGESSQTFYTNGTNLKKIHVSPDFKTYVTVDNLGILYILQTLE
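Material: reconstituted apoptosome of Apaf-1, cytochrome c, caspase-9, procaspase-3; times: 30 min preincubation, 50 min reaction, room temperature; measured by: fluorescence, 540 nm emission, 480 nm excitation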
Rh110 interf act = Rh110 signal interference in Apaf-1 activator counter-screen | shares compounds with Apaf-1 act | Rh110 fluorescence interference, quenched caspase reaction, Ex480/Em540 | fluorescence interference (activity change), % at 20 µM, hits read low | 980 tested, under 10 active;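 active = mean activity change at or below -40% when tested at 20 µM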
Apaf-1 act conf = confirmation of human Apaf-1 activators; shares compounds with Apaf-1 act; 980 tested, 5% active; activity change, negative = activation, % at 20 µM; reconstituted apoptosome caspase-3 activity, DEVD-Rh110 fluorescence; stronger effect = lower value;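 active = mean activity change at or below -40%, meaning activation of 40% or more, at 20 µM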
Numbers stand for hits; – = inactive; · = not tested or not shown. The list is a sample of the results.

SMILES	Apaf-1 act	Rh110 interf act	Apaf-1 act conf
O=S(=O)(Nc1cc(Sc2ncn[nH]2)c(O)c2ccccc12)c1ccccc1	–	·	·
NC(=O)C1CCN(C(=O)COc2cccc3ccccc23)CC1	-195.4	–	–
CC(C)[N+]1(C)[C@@H]2CC[C@H]1CC(OC(=O)C(CO)c1ccccc1)C2 (stereo not given in full)	–	·	·
O=C(NC1CCCCC1)C(c1ccncc1)N(C(=O)c1csnn1)c1ccccc1F (stereo not given)	-127.8	–	–
Oc1ccc(/C=N/Nc2cc(N3CCCC3)nc(N3CCCC3)n2)cc1	–	·	·
O=c1cc(-c2cccc([N+](=O)[O-])c2)[nH][nH]1	–	·	·
O=c1[nH]nc(CNc2ccc(O)cc2)c2ccccc12	–	·	·
C#CCOCCOCCOCCNc1nc(N2CCN(C(=O)CCCCCCCCCCNC(=O)[C@H]([C@@H](C)CC)n3cc(CCCCN=C(N)N)nn3)CC2)nc(N2CCN(C(=O)CCCCCCCCCCNC(=O)[C@@H]([C@H](C)O)n3cc(C)nn3)CC2)n1	–	·	·
COc1ccc(C2=NN(c3ccccc3)C(=O)/C2=C\c2ccc(O)c(OC)c2)cc1	–	·	·
COc1ccc2c(-c3ccc(OCCN4CCCCC4)cc3)c(-c3ccccc3OC)sc2c1	–	·	·
Oc1cc(NCCN2CCOCC2)cc2cccnc12	–	·	·
COc1ccc(-c2nc(-c3ccc(Br)o3)no2)cc1OC	-45.3	–	–
COC(=O)CCC(=O)OC1(C)C(=O)C=C2C=C(C3CC3)N(C3CCCC3)C=C2C1=O (stereo not given)	–	·	·
C#CCOCCOCCOCCNc1nc(N2CCOCC2)nc(N2CCN(C(=O)CCCCCCCCCCNC(=O)[C@H](CO)n3cc(CCCCCN)nn3)CC2)n1	–	·	·
C[C@H]1CN([C@@H](C)CO)C(=O)Cc2cc(NC(=O)CCC(F)(F)F)ccc2O[C@H]1CN(C)Cc1ccc(-c2ccccc2)cc1	–	·	·
COc1cccc(CNc2cccc3cccnc23)c1O	–	·	·
NC(N)=N/N=C/c1ccc(OCc2ccccc2Cl)cc1	–	·	·
N#C/C(=N/Nc1ccccc1[N+](=O)[O-])C(N)=S	-40	–	–
COc1ccc(C)cc1NC(=O)CN1C(=O)C2CC=CCC2C1=O (stereo not given)	-315	–	–
Cc1ccc(-c2csc3nc4c5ccccc5c(NCCCN(C)C)nn4c(=O)c23)cc1	–	·	·
Cc1[nH]n(-c2ccccc2)c(=O)c1/C=N/Nc1nncc(-c2ccccc2)n1	–	·	·
Cc1ccc(NC(=O)N2CCCC2C(=O)Nc2ccc3c(c2)OCCO3)cc1 (stereo not given)	-83	–	–
CC(C)C(=O)Nc1ccc2nn(-c3ccc(F)cc3)nc2c1	-95	–	–
C[C@H](NC(=O)N1CCn2c1nc1ccccc12)C(=O)NC1CCCCC1	-168	–	–
Cc1ccc(SC(C)c2nc(-c3ccccc3)no2)cc1 (stereo not given)	-247.1	–	–
SMILES	Apaf-1 act	Rh110 interf act	Apaf-1 act conf
Nc1c(C(=O)NCc2ccc(F)cc2)c2nc3ccccc3nc2n1CCCN1CCOCC1	–	·	·
c1cc(SC2CCCCC2)cc(-c2nc3cnccn3c2NC2CCCCC2)c1	–	·	·
C=CCN1C=C2C(=O)C(C)(OC(=O)CCC(=O)OC)C(=O)C(Br)=C2C=C1c1ccc(OC)cc1 (stereo not given)	–	·	·
O=C1C2C3C=CC(C3)C2C(=O)N1CNc1ccc(O)cc1 (stereo not given)	–	·	·
COC(=O)C(CCCCNC(=O)c1ccc([N+](=O)[O-])cc1)NC(=O)c1ccc([N+](=O)[O-])cc1 (stereo not given)	-48.0	–	–
Nc1c2c(nc3ccccc13)CCCC2	–	·	·
Cc1cc(NC(=O)CSCC(=O)Nc2ccc(C)c(C)c2)no1	–	·	·
CC(C)C[C@@H]1CN=C(N)N1C[C@@H]1CCCN1C[C@@H](C(C)C)N1C[C@@H](Cc2ccccc2)N(CCc2ccc(Cl)c(Cl)c2)C1=N	–	·	·
CSc1ccccc1NC(=O)c1cc(-c2ccc3c(c2)OCO3)on1	-197	–	–
CCc1ccc(N2C(=O)C(Cl)=C(Nc3ccc(C(=O)N4CCCC4)cc3)C2=O)cc1	–	·	·
CC(C)CCOc1ccc(C(CC(N)=O)C(=O)O)cc1 (stereo not given)	-41	–	–
COCCn1c(N)c(C#N)c2nc3ccccc3nc21	–	·	·
CCN(CC)C(=O)Cn1cc(S(=O)(=O)CC(=O)N2CCOCC2)c2ccccc21	-56	–	–
CCOC(=O)c1ccc(NC(=S)NC(=O)c2nn(CC)cc2Br)cc1	-51.0	–	–
CCCCCc1cc(=O)oc2c(C(CCN(CC)CC)c3ccc(OC)cc3)c(OC)cc(OC)c12 (stereo not given)	–	·	·
Cc1cc(C)cc(OCC(=O)Nc2ccc(N3CCCC3)cc2)c1	–	·	·
COc1cc(CNc2ccc(N3CCOCC3)cc2)cc(Br)c1OC	-85.5	–	–
c1ccc([C@H]2CNCCN2CCc2cccc3ccccc23)cc1	–	·	·
CCN1CCN(c2ccc(S(=O)(=O)N3CCCCC3)cc2NC(=O)COc2ccc(Cl)c(C)c2)CC1	–	·	·
CC1CN(Cc2c(O)ccc3c2oc(=O)c2ccccc23)CC(C)O1 (stereo not given)	–	·	·
CCOc1nc2cnccc2n(CC(=O)Nc2ccccc2F)c1=O	-49	–	–
CCn1c(=O)c([N+](=O)[O-])c(NC2CCS(=O)(=O)C2)c2ccccc21 (stereo not given)	-162.4	–	–
COc1cc2c(C#N)c(N3CCCC3)nc(N)c2c(N)n1	–	·	·
COC(=O)c1ccc(C(=O)OC)c(NC(=O)CN2CCN(c3ccccc3)CC2)c1	-190.9	–	–
COc1cccc2c1C(=O)c1ccc3ccccc3c1C2=O	–	·	·
SMILES	Apaf-1 act	Rh110 interf act	Apaf-1 act conf
C/C(=N\NC(=O)c1ccccc1)c1ccc(NC(=O)c2cccs2)cc1	-143	–	–
CCOc1cc(/C=C2/C(=O)N(c3ccccc3)N=C2C)ccc1OC(=O)c1cccs1	–	·	·
COc1ccc(/C=N/NC(=O)c2ccc(CSc3nncn3C)cc2)cc1OC	-192.0	–	–
CCCCCCCCCn1c2c(c(=N)c3c1CCC3)CCCC2	–	·	·
Cc1ccc(C(=O)c2c3ccc(N)cc3nn2CCC(N)=O)cc1	–	·	·
COc1ccc(C(=O)NCC23C=CC(O2)C2C(=O)N(Cc4ccccc4)C(=O)C23)cc1 (stereo not given)	-75	–	–
CCCCc1ccc(Nc2nc(CCC)cc(=O)[nH]2)cc1	–	·	·
Oc1ccc(/C=N/N2CCCCC2)c(O)c1O	–	·	·
CSc1ccc(CN(C)C(=O)CSCC(=O)Nc2cc(C)on2)cc1	–	·	·
O=C(CSc1ccc2nnc(CCNC(=O)c3ccccc3)n2n1)Nc1ccccc1	-293.3	–	–
COc1ccc(NC(=O)NNc2cc(N3CCOCC3)nc(N3CCOCC3)n2)cc1	–	·	·
CCOc1ccc(NC(=O)c2c[nH]n3c(=O)cc(C4CCN(C(=O)OC(C)(C)C)CC4)nc23)cc1	–	·	·
